A selection: hits, their analogues and other compounds. The true share with any hit is near 2.8%.
EBI2 block – EBI2 receptor antagonists, beta-arrestin recruitment, primary screen, cell-based, luminescence, 7a,25-OHC stimulation, uHTS; inhibition, % at 5 µM; 7a,25-OHC stimulated; AID 651636, 2012; 360,000 compounds, 0.81% hits; in the data active means inhibition above about 38%;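 further: enzyme fragment complementation signal reports receptor beta-arrestin coupling in cells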
m5-HT2A agonist – mouse Htr2a agonists via beta-arrestin recruitment, primary screen, cell-based, luminescence. 360,000 compounds, 0.66% hits. 5-hydroxytryptamine receptor 2A (Mus musculus), P35363. activation, % at 7.6 µM. CHO-K1 mHTR2A beta-arrestin complementation; percent of 30 µM serotonin response;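 active means activation above a run cutoff, the mean activation of all tested compounds plus 3 SD, cut at about 14% in these data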
MC4R antag cAMP – MC4R antagonists of cAMP signaling, primary screen, cell-based, TR-FRET, antagonist arm of biased-ligand search; Melanocortin receptor 4 (Homo sapiens), P32245; MC4R-expressing cells, MTII-stimulated cAMP, LANCE TR-FRET; inhibition, % at 6.5 µM; 360,000 compounds, 0.48% hits; AID 540295, 2011;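 active means inhibition above its plate's cutoff, the mean of tested wells on that plate plus 3 SD, cut at about 29% in these data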
Target sequence (P32245 whole entry, looked up): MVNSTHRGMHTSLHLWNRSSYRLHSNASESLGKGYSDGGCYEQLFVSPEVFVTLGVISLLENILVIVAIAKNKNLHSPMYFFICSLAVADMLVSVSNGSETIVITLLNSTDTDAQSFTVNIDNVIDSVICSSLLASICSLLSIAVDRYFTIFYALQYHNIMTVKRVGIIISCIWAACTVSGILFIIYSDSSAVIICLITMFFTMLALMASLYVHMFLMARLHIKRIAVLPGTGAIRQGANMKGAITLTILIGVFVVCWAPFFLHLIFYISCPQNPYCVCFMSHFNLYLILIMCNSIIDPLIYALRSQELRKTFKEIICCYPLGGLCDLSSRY
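system = U2OS cells with stable human MC4R expression | also added = Melanotan II challenge after compound preincubation | dosing = one concentration, 6.5 µM nominal | incubation = compound 30 min, challenge 1 h, detection 1 h | measured by = TR-FRET with Eu-cAMP and labeled anti-cAMP, 671 nm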
MC4R barr agon – MC4R agonists recruiting beta-arrestin, primary screen, cell-based, luminescence, agonist arm of biased-ligand search | U2OS MC4R beta-arrestin complementation; percent of melanotan II response, DMSO zero | activation, % at 8.9 µM | 360,000 compounds, 0.98% hits | AID 540308, 2011;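 active means activation above a per-plate cutoff, the mean activation of sample wells on that plate plus 3 SD, cut at about 8% in these data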
MOR ag counter – OPRM1 agonists via beta-arrestin recruitment, confirmation, counter-screen for mouse HTR2A agonist project, cell-based, luminescence, single concentration; shares compounds with m5-HT2A agonist; AID 624380, 2012; 2,300 compounds, 5.3% hits; activation, % at 9.3 µM; U2OS OPRM1 beta-arrestin PathHunter; DMSO 0%, DAMGO 9.3 µM 100%;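 active means mean activation above the mean of DMSO-only wells plus 3 SD, cut at about 0.5% in these data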
HTR2A ag conf – mouse HTR2A agonists, beta-arrestin recruitment, confirmation, cell-based, luminescence, CHO-K1 PathHunter, triplicate. shares compounds with m5-HT2A agonist. DMSO 0%, 30 µM serotonin 100%. activation, % at 7.6 µM. 2,300 compounds, 19% hits;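 active means mean activation across triplicates above the hit threshold derived in the original primary screen, cut at about 15% in these data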
Numbers stand for hits.

How did CCOC(=O)N1CCN(c2ncnc3c2oc2nc(C(C)C)c4c(c23)CCC4)CC1 do in these assays?
EBI2 block: inactive; m5-HT2A agonist: inactive; MC4R antag cAMP: inactive; MC4R barr agon: inactive

How did CC(=O)c1ccc(OCC(O)CN2CCN(c3ccccn3)CC2)cc1 (configuration not stated) do in these assays?
EBI2 block: inactive; m5-HT2A agonist: 37.2; MC4R antag cAMP: inactive; MC4R barr agon: inactive; MOR ag counter: inactive; HTR2A ag conf: 92.5

What do the screens show for `O=C(C[n+]1ccccc1)N1CCCc2ccccc21`?
EBI2 block: inactive; m5-HT2A agonist: 19.9; MC4R antag cAMP: inactive; MC4R barr agon: inactive; MOR ag counter: inactive; HTR2A ag conf: inactive

How did COc1ccc(CCNC(=O)C(=O)NCC2CCCN2S(=O)(=O)c2ccccc2)cc1 (configuration not stated) do in these assays?
EBI2 block: inactive; m5-HT2A agonist: 16; MC4R antag cAMP: inactive; MC4R barr agon: inactive; MOR ag counter: inactive; HTR2A ag conf: inactive

What do the screens show for `Cc1ccc(S(=O)(=O)N2CCC(=O)N([C@H](COCc3cccc(C)c3)C(C)C)CC2)cc1`?
EBI2 block: inactive; m5-HT2A agonist: inactive

Results for O=C(NCCN1C(=O)S/C(=C\c2ccc(Cl)c(Cl)c2)C1=O)c1cnccn1 ?
EBI2 block: inactive; m5-HT2A agonist: inactive; MC4R antag cAMP: inactive; MC4R barr agon: inactive

How did Cc1cc[n+](CC(=O)N2CCCc3ccccc32)cc1 do in these assays?
EBI2 block: inactive; m5-HT2A agonist: inactive; MC4R antag cAMP: inactive; MC4R barr agon: inactive

What do the screens show for `Cc1nc2ccc(NS(=O)(=O)c3ccc(F)cc3F)cc2s1`?
EBI2 block: inactive; m5-HT2A agonist: 22; MC4R antag cAMP: inactive; MC4R barr agon: inactive; MOR ag counter: inactive; HTR2A ag conf: inactive

Results for Cn1c(Cn2c(=O)sc3ccccc32)nnc1SCC(=O)Nc1ccccc1 ?
EBI2 block: inactive; m5-HT2A agonist: 20.5; MC4R antag cAMP: inactive; MC4R barr agon: inactive; MOR ag counter: inactive; HTR2A ag conf: inactive

What do the screens show for `C=CCn1c(C(C)n2c(-c3cnccn3)nc3ccccc32)nc2ccccc21` (configuration not stated)?
EBI2 block: inactive; m5-HT2A agonist: inactive

Results for COc1ccc(OC)c(-c2cc(C3CCN(C(=O)OC(C)(C)C)CC3)[nH]n2)c1 ?
EBI2 block: inactive; m5-HT2A agonist: inactive; MC4R antag cAMP: inactive; MC4R barr agon: inactive

How did CC1CC(=O)Nc2ccccc2N1S(=O)(=O)c1ccc(Cl)cc1 (configuration not stated) do in these assays?
EBI2 block: inactive; m5-HT2A agonist: inactive; MC4R antag cAMP: inactive; MC4R barr agon: inactive

What do the screens show for `CC(=O)Nc1cccc(NC(=O)NC2CC(=O)N(c3ccc4c(c3)OCCO4)C2)c1` (configuration not stated)?
EBI2 block: inactive; m5-HT2A agonist: inactive; MC4R antag cAMP: inactive; MC4R barr agon: inactive

How did CNc1cccnc1C=NNC(N)=S do in these assays?
EBI2 block: inactive; m5-HT2A agonist: 15.0; MC4R antag cAMP: inactive; MC4R barr agon: inactive; MOR ag counter: inactive; HTR2A ag conf: inactive

Results for CN1CCN(c2ccc(Cl)cc2NC(=O)c2ccc(=O)n(C)n2)CC1 ?
EBI2 block: inactive; m5-HT2A agonist: 18; MC4R antag cAMP: inactive; MC4R barr agon: inactive; MOR ag counter: inactive; HTR2A ag conf: inactive

What do the screens show for `CC(C)Cn1c(=O)c2ccccc2n2c(CCC(=O)NC3CCN(Cc4ccccc4)CC3)nnc12`?
EBI2 block: inactive; m5-HT2A agonist: 19.4; MC4R antag cAMP: inactive; MC4R barr agon: inactive; MOR ag counter: inactive; HTR2A ag conf: inactive

How did CCN(CC)c1ccc(NC(=O)C2=CCN(S(=O)(=O)c3ccc(F)cc3)CC2)c(C)c1 do in these assays?
EBI2 block: inactive; m5-HT2A agonist: 17; MC4R antag cAMP: inactive; MC4R barr agon: inactive; MOR ag counter: inactive; HTR2A ag conf: inactive

How did CCCCCCCCN1C(=O)[C@H](CC(=O)NCc2cccc(C(F)(F)F)c2)C[C@@]2(C(=O)OC)CCCCC=C12 do in these assays?
EBI2 block: inactive; m5-HT2A agonist: inactive

How did O=C1CN(C(=O)C2CCC(=O)N(CCc3ccc(Cl)cc3)C2)CCN1 (configuration not stated) do in these assays?
EBI2 block: inactive; m5-HT2A agonist: 16.7; MC4R antag cAMP: inactive; MC4R barr agon: inactive; MOR ag counter: inactive; HTR2A ag conf: inactive

What do the screens show for `COC(=O)CCC1(C(N)=O)CCC(=O)c2ccccc21` (configuration not stated)?
EBI2 block: inactive; m5-HT2A agonist: inactive; MC4R antag cAMP: inactive; MC4R barr agon: inactive

What do the screens show for `O=C(NCc1ccc2c(c1)OCO2)C1CCC(CNc2c(N3CCCC3)c(=O)c2=O)CC1` (configuration not stated)?
EBI2 block: inactive; m5-HT2A agonist: 14.4; MC4R antag cAMP: inactive; MC4R barr agon: inactive; MOR ag counter: inactive; HTR2A ag conf: inactive

Results for O=CNc1cc(-c2ccc(C(=O)NC3CC3)cc2)cn2c(-c3ccc(F)cc3)cnc12 ?
EBI2 block: inactive; m5-HT2A agonist: inactive; MC4R antag cAMP: inactive; MC4R barr agon: inactive

How did CCOc1ccc(N(C)C(=O)CCc2nnc3ccc(NCc4ccco4)nn23)cc1 do in these assays?
EBI2 block: inactive; m5-HT2A agonist: inactive; MC4R antag cAMP: inactive; MC4R barr agon: inactive

How did CNc1ccc(-c2cccc(C#N)c2)cn1 do in these assays?
EBI2 block: inactive; m5-HT2A agonist: inactive; MC4R antag cAMP: inactive; MC4R barr agon: inactive

How did CN(C)S(=O)(=O)c1ccc(Cl)c(C(=O)Nc2ccc(S(=O)(=O)N3CCOCC3)cc2)c1 do in these assays?
EBI2 block: inactive; m5-HT2A agonist: inactive; MC4R antag cAMP: inactive; MC4R barr agon: inactive

What do the screens show for `CC(C)(C)NC(=O)C(c1cc2ccccc2o1)n1c(=O)c(-c2ccccc2)nc2ccccc21` (configuration not stated)?
EBI2 block: inactive; m5-HT2A agonist: inactive

What do the screens show for `COc1ccc(NC(=O)Cn2nnc(C(=O)NCc3cccs3)c2N)cc1`?
EBI2 block: inactive; m5-HT2A agonist: 15; MC4R antag cAMP: inactive; MC4R barr agon: inactive; MOR ag counter: inactive; HTR2A ag conf: inactive

Results for CCC(C)N(C(=O)COC(=O)CSc1ccc(C)c(C)c1)C1CCS(=O)(=O)C1 (configuration not stated) ?
EBI2 block: inactive; m5-HT2A agonist: 15; MC4R antag cAMP: inactive; MC4R barr agon: inactive; MOR ag counter: inactive; HTR2A ag conf: inactive

Source: PubChem BioAssay (several laboratories)
